Measurements reported in ChEMBL document CHEMBL1122153, “Novel dimeric derivatives of leucomycins and tylosin, sixteen-membered macrolides” (1982).
Converted amounts (≈) assume the structure as drawn. One block for each molecule: values may come before it.

Experiments:
Format in all cases: functional
[1] = tested on: Bacillus subtilis; test: Minimum inhibitory concentration (MIC) required to inhibit the growth of Bacillus subtilis PCI 219 by using nutrient agar as growth medium
[2] = tested on: Klebsiella pneumoniae; test: Minimum inhibitory concentration (MIC) required to inhibit the growth of Klebsiella pneumoniae PCI 602 using nutrient agar as growth medium
[3] = tested on: Micrococcus luteus; test: Minimum inhibitory concentration (MIC) required to inhibit the growth of Sarcina lutea PCI 1001 by using nutrient agar as growth medium
[4] = tested on: Escherichia coli; test: Minimum inhibitory concentration (MIC) required to inhibit the growth of Escherichia coli NIHJ using nutrient agar as growth medium
[5] = tested on: Staphylococcus aureus; test: Minimum inhibitory concentration (MIC) required to inhibit the growth of Staphylococcus aureus FDA 209P by using nutrient agar as growth medium
[6] = tested on: Escherichia coli; test: Inhibition of 10,11,12,13-[3H]tetrahydroleucomycin A3 binding to Escherichia coli Ribosome; conditions: read-out: ID50
Summary of the method: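 Competition binding of [3H]tetrahydroleucomycin A3 to E. coli ribosomes. ID50 is the concentration of test agent giving 50% inhibition of radioligand binding.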

Structure (SMILES): CO[C@@H]1[C@@H](OC2OC(C)C(OC3CC(C)(O)C(OC(=O)CC(C)C)C(C)O3)C(N(C)C)C2O)[C@@H](CC=O)C[C@@H](C)[C@@H](O)/C=C/C=C/C[C@@H](C)OC(=O)C[C@H]1OC(C)=O (some centres undefined)
- MIC [1]: 0.4 µg/mL (≈ 0.483 µM)
- MIC [2]: 50 µg/mL (≈ 60.4 µM)
- MIC [3]: < 0.1 µg/mL
- MIC [4]: 50 µg/mL (≈ 60.4 µM)
- MIC [5]: 0.4 µg/mL (≈ 0.483 µM)

Structure (SMILES): CCCC(=O)OC1C(C)OC(OC2C(C)OC(O[C@H]3[C@@H](CCN)C[C@@H](C)[C@@H](O)/C=C/C=C/C[C@@H](C)OC(=O)C[C@@H](O)[C@@H]3OC)C(O)C2N(C)C)CC1(C)O (some centres undefined)
- MIC [1]: > 100 µg/mL
- MIC [2]: > 100 µg/mL
- MIC [3]: 25 µg/mL (≈ 32.3 µM)
- MIC [4]: > 100 µg/mL
- MIC [5]: > 100 µg/mL

Structure (SMILES): CO[C@@H]1[C@@H](OC2OC(C)C(OC3CC(C)(O)C(OC(=O)CC(C)C)C(C)O3)C(N(C)C)C2O)[C@@H](CCNCC[C@@H]2C[C@H](C)[C@H](O)/C=C/C=C/C[C@H](C)OC(=O)C[C@H](OC(C)=O)[C@@H](OC)[C@@H]2OC2OC(C)C(OC3CC(C)(O)C(OC(=O)CC(C)C)C(C)O3)C(N(C)C)C2O)C[C@@H](C)[C@@H](O)/C=C/C=C/C[C@@H](C)OC(=O)C[C@H]1OC(C)=O (some centres undefined)
- MIC [1]: 6.25 µg/mL (≈ 3.81 µM)
- MIC [2]: > 100 µg/mL
- IC50 [6]: 0.1 µg/mL (≈ 0.0609 µM)
- MIC [3]: 25 µg/mL (≈ 15.2 µM)
- MIC [4]: > 100 µg/mL
- MIC [5]: 100 µg/mL (≈ 60.9 µM)

Structure (SMILES): CC[C@H]1C[C@@H](C)[C@@H](O)/C=C/C=C/C[C@@H](C)OC(=O)C[C@@H](OC(C)=O)[C@H](OC)[C@H]1OC1OC(C)C(OC2CC(C)(O)C(OC(=O)CC(C)C)C(C)O2)C(N(C)C)C1O (some centres undefined)
- MIC [1]: 6.25 µg/mL (≈ 7.68 µM)
- MIC [2]: > 100 µg/mL
- MIC [3]: 1.56 µg/mL (≈ 1.92 µM)
- MIC [4]: > 100 µg/mL
- MIC [5]: 6.25 µg/mL (≈ 7.68 µM)

Structure (SMILES): CC[C@@H]1OC(=O)C[C@H](O)[C@@H](C)[C@H](OC2OC(C)C(O)C(N(C)C)C2O)[C@H](CCNCC[C@H]2C[C@@H](C)C(=O)/C=C/C(C)=C/C(COC3OC(C)C(O)C(OC)C3OC)[C@@H](CC)OC(=O)C[C@@H](O)[C@H](C)[C@H]2OC2OC(C)C(O)C(N(C)C)C2O)C[C@H](C)C(=O)/C=C/C(C)=C/C1COC1OC(C)C(O)C(OC)C1OC (some centres undefined)
- MIC [1]: 25 µg/mL (≈ 16.4 µM)
- MIC [2]: 100 µg/mL (≈ 65.4 µM)
- MIC [3]: 0.78 µg/mL (≈ 0.51 µM)
- MIC [4]: 50 µg/mL (≈ 32.7 µM)
- MIC [5]: 3.12 µg/mL (≈ 2.04 µM)

Structure (SMILES): CCCC(=O)OC1C(C)OC(OC2C(C)OC(O[C@H]3[C@@H](CC=O)C[C@@H](C)[C@@H](O)/C=C/C=C/C[C@@H](C)OC(=O)C[C@@H](O)[C@@H]3OC)C(O)C2N(C)C)CC1(C)O (some centres undefined)
- MIC [1]: 0.2 µg/mL (≈ 0.259 µM)
- MIC [2]: 25 µg/mL (≈ 32.4 µM)
- IC50 [6]: 0.0012 µg/mL (≈ 0.00155 µM)
- MIC [3]: < 0.1 µg/mL
- MIC [4]: 25 µg/mL (≈ 32.4 µM)
- MIC [5]: < 0.1 µg/mL

Structure (SMILES): CC[C@H]1OC(=O)C[C@@H](O)[C@H](C)[C@@H](O[C@@H]2O[C@H](C)[C@@H](O[C@H]3C[C@@](C)(O)[C@@H](O)[C@H](C)O3)[C@H](N(C)C)[C@H]2O)[C@@H](CC=O)C[C@@H](C)C(=O)/C=C/C(C)=C/[C@@H]1CO[C@@H]1O[C@H](C)[C@@H](O)[C@@H](OC)[C@H]1OC [TYLOSIN]
- MIC [1]: 0.78 µg/mL (≈ 0.851 µM)
- MIC [2]: 100 µg/mL (≈ 109 µM)
- IC50 [6]: 0.0004 µg/mL (≈ 0.000437 µM)
- MIC [3]: < 0.1 µg/mL
- MIC [4]: 50 µg/mL (≈ 54.6 µM)
- MIC [5]: 0.78 µg/mL (≈ 0.851 µM)

Further molecules by falling MIC [1], results first:

- MIC [1]: 50 µg/mL (≈ 60.3 µM)
- MIC [2]: > 100 µg/mL
- MIC [3]: > 100 µg/mL
- MIC [4]: > 100 µg/mL
- MIC [5]: > 100 µg/mL
Structure (SMILES): CO[C@@H]1[C@@H](OC2OC(C)C(OC3CC(C)(O)C(OC(=O)CC(C)C)C(C)O3)C(N(C)C)C2O)[C@@H](CCN)C[C@@H](C)[C@@H](O)/C=C/C=C/C[C@@H](C)OC(=O)C[C@H]1OC(C)=O (some centres undefined)

- MIC [1]: 25 µg/mL (≈ 27.3 µM)
- MIC [2]: > 100 µg/mL
- MIC [3]: 6.25 µg/mL (≈ 6.81 µM)
- MIC [4]: > 100 µg/mL
- MIC [5]: 50 µg/mL (≈ 54.5 µM)
Structure (SMILES): CC[C@H]1OC(=O)C[C@@H](O)[C@H](C)[C@@H](OC2OC(C)C(OC3CC(C)(O)C(O)C(C)O3)C(N(C)C)C2O)[C@@H](CCN)C[C@@H](C)C(=O)/C=C/C(C)=C/C1COC1OC(C)C(O)C(OC)C1OC (some centres undefined)

- MIC [1]: 12.5 µg/mL (≈ 8.18 µM)
- MIC [2]: > 100 µg/mL
- IC50 [6]: 0.02 µg/mL (≈ 0.0131 µM)
- MIC [3]: 12.5 µg/mL (≈ 8.18 µM)
- MIC [4]: > 100 µg/mL
- MIC [5]: 50 µg/mL (≈ 32.7 µM)
Structure (SMILES): CCCC(=O)OC1C(C)OC(OC2C(C)OC(O[C@@H]3[C@H](CCNCC[C@H]4C[C@@H](C)[C@@H](O)/C=C/C=C/C[C@@H](C)OC(=O)C[C@@H](O)[C@H](OC)[C@H]4OC4OC(C)C(OC5CC(C)(O)C(OC(=O)CCC)C(C)O5)C(N(C)C)C4O)C[C@H](C)[C@H](O)/C=C/C=C/C[C@H](C)OC(=O)C[C@H](O)[C@H]3OC)C(O)C2N(C)C)CC1(C)O (some centres undefined)
